Test results: ChEMBL document CHEMBL1149590, “Synthesis and evaluation of homo-bivalent GnRHR ligands” (Bioorg Med Chem, 2007)

What was measured:
[1] = target: T1, Gonadotropin-releasing hormone receptor (Homo sapiens, UniProt P30968); test: Antagonist activity at human GnRHR expressed in CHO cells after 30 mins by luciferase reporter gene assay; format: functional, cell-based
T1 sequence (P30968 whole entry): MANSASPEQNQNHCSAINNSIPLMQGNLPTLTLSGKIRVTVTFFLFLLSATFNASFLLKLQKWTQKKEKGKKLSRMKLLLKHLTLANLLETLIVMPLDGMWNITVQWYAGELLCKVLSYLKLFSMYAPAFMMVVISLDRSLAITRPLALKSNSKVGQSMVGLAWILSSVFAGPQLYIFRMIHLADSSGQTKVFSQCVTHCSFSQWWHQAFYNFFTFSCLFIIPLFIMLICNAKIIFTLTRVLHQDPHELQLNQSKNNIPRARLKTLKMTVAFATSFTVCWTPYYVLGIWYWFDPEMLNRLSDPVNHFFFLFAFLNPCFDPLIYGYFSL

[2] = target: T2, Gonadotropin-releasing hormone receptor (Homo sapiens) (UniProt P30968); test: Displacement of [125I]triptorelin from human GnRHR expressed in CHO cells at 1 uM; format: cell-based
T2 sequence (whole entry): T1 sequence (P30968 whole entry)
Method in brief: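 Single-point displacement at 1 μM test compound. CHO membranes bearing wild-type human GnRHR (20 µg protein) incubated 45 min at 22 °C with [125I]triptorelin (30,000 cpm) in Tris-HCl pH 7.4 containing MgCl2 and BSA. Nonspecific binding taken with 1 µM ganirelix, total binding with buffer. Bound radioligand recovered by filtration and gamma-counted; percent displacement reported.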

[3] = target: T1, Gonadotropin-releasing hormone receptor; test: Displacement of [125I]triptorelin from human GnRHR expressed in CHO cells; format: cell-based
Method in brief: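 Membranes from CHO cells expressing wild-type human GnRHR (20 µg protein) incubated with [125I]triptorelin (30,000 cpm) and five competitor concentrations in 50 mM Tris-HCl pH 7.4, 2 mM MgCl2, 0.1% BSA, 45 min at 22 °C. Nonspecific binding defined with 1 µM ganirelix. Filtration, gamma counting. Ki from IC50 via Cheng-Prusoff (Kd 1.1 nM); at least three experiments in duplicate.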

Compound	IC50 [1]	Activity [2]	Ki [3]
CCNC(=O)Nc1ccc(-c2nc3n(Cc4c(F)cccc4F)cc(C(=O)NCc4cn(CCOCCOCCN=[N+]=[N-])nn4)c(=O)n3c2CN(C)Cc2ccccc2)cc1	> 10000 nM	81%	
CCOC(=O)c1cn(Cc2c(F)cccc2F)c2nc(-c3ccc(NC(=O)NCc4cn(CCOCCOCCOCCN=[N+]=[N-])nn4)cc3)c(CN(C)Cc3ccccc3)n2c1=O	3020 nM	84%	
C#CCNC(=O)CN(Cc1ccccc1)Cc1c(-c2ccc(NC(=O)NCC)cc2)nc2n(Cc3c(F)cccc3F)cc(C(=O)OCC)c(=O)n12	1000 nM	98%	5.25 nM
CCNC(=O)Nc1ccc(-c2nc3n(Cc4c(F)cccc4F)cc(C(=O)NCc4cn(CCOCCOCCOCCN=[N+]=[N-])nn4)c(=O)n3c2CN(C)Cc2ccccc2)cc1	> 10000 nM	69%	
CCNC(=O)Nc1ccc(-c2nc3n(Cc4c(F)cccc4F)cc(C(=O)NCc4cn(CCOCCn5cc(CNC(=O)c6cn(Cc7c(F)cccc7F)c7nc(-c8ccc(NC(=O)NCC)cc8)c(CN(C)Cc8ccccc8)n7c6=O)nn5)nn4)c(=O)n3c2CN(C)Cc2ccccc2)cc1	> 10000 nM	64%	
CCOC(=O)c1cn(Cc2c(F)cccc2F)c2nc(-c3ccc(NC(=O)NCc4cn(CCOCCOCCN=[N+]=[N-])nn4)cc3)c(CN(C)Cc3ccccc3)n2c1=O	2400 nM	84%	
CCOC(=O)c1cn(Cc2c(F)cccc2F)c2nc(-c3ccc(NC(=O)NCc4cn(CCOCCOCCOCCOCCn5cc(CNC(=O)Nc6ccc(-c7nc8n(Cc9c(F)cccc9F)cc(C(=O)OCC)c(=O)n8c7CN(C)Cc7ccccc7)cc6)nn5)nn4)cc3)c(CN(C)Cc3ccccc3)n2c1=O	1350 nM	89%	
CCOC(=O)c1cn(Cc2c(F)cccc2F)c2nc(-c3ccc(NC(=O)NCc4cn(CCOCCN=[N+]=[N-])nn4)cc3)c(CN(C)Cc3ccccc3)n2c1=O	3630 nM	85%	
C#CCNC(=O)c1cn(Cc2c(F)cccc2F)c2nc(-c3ccc(NC(=O)NCC)cc3)c(CN(C)Cc3ccccc3)n2c1=O	7080 nM	85%	162 nM
CCOC(=O)c1cn(Cc2c(F)cccc2F)c2nc(-c3ccc(NC(=O)NCc4cn(CCN=[N+]=[N-])nn4)cc3)c(CN(C)Cc3ccccc3)n2c1=O	2570 nM	76%	
CCOC(=O)c1cn(Cc2c(F)cccc2F)c2nc(-c3ccc(NC(=O)NCc4cn(CCn5cc(CNC(=O)Nc6ccc(-c7nc8n(Cc9c(F)cccc9F)cc(C(=O)OCC)c(=O)n8c7CN(C)Cc7ccccc7)cc6)nn5)nn4)cc3)c(CN(C)Cc3ccccc3)n2c1=O	1910 nM	68%	
CCOC(=O)c1cn(Cc2c(F)cccc2F)c2nc(-c3ccc(NC(=O)NCc4cn(CCOCCn5cc(CNC(=O)Nc6ccc(-c7nc8n(Cc9c(F)cccc9F)cc(C(=O)OCC)c(=O)n8c7CN(C)Cc7ccccc7)cc6)nn5)nn4)cc3)c(CN(C)Cc3ccccc3)n2c1=O	3160 nM	88%	
CCNC(=O)Nc1ccc(-c2nc3n(Cc4c(F)cccc4F)cc(C(=O)NCc4cn(CCOCCOCCOCCOCCN=[N+]=[N-])nn4)c(=O)n3c2CN(C)Cc2ccccc2)cc1	> 10000 nM	70%	
CCNC(=O)Nc1ccc(-c2nc3n(Cc4c(F)cccc4F)cc(C(=O)NCc4cn(CCN=[N+]=[N-])nn4)c(=O)n3c2CN(C)Cc2ccccc2)cc1	> 10000 nM	78%	
CCNC(=O)Nc1ccc(-c2nc3n(Cc4c(F)cccc4F)cc(C(=O)OCC)c(=O)n3c2CN(CC(=O)NCc2cn(CCn3cc(CNC(=O)CN(Cc4ccccc4)Cc4c(-c5ccc(NC(=O)NCC)cc5)nc5n(Cc6c(F)cccc6F)cc(C(=O)OCC)c(=O)n45)nn3)nn2)Cc2ccccc2)cc1	1910 nM	65%	
CCNC(=O)Nc1ccc(-c2nc3n(Cc4c(F)cccc4F)cc(C(=O)OCC)c(=O)n3c2CN(CC(=O)NCc2cn(CCOCCOCCOCCn3cc(CNC(=O)CN(Cc4ccccc4)Cc4c(-c5ccc(NC(=O)NCC)cc5)nc5n(Cc6c(F)cccc6F)cc(C(=O)OCC)c(=O)n45)nn3)nn2)Cc2ccccc2)cc1	1320 nM	71%	69.2 nM
CCNC(=O)Nc1ccc(-c2nc3n(Cc4c(F)cccc4F)cc(C(=O)NCc4cn(CCn5cc(CNC(=O)c6cn(Cc7c(F)cccc7F)c7nc(-c8ccc(NC(=O)NCC)cc8)c(CN(C)Cc8ccccc8)n7c6=O)nn5)nn4)c(=O)n3c2CN(C)Cc2ccccc2)cc1	> 10000 nM	26%	
CCNC(=O)Nc1ccc(-c2nc3n(Cc4c(F)cccc4F)cc(C(=O)NCc4cn(CCOCCOCCOCCOCCn5cc(CNC(=O)c6cn(Cc7c(F)cccc7F)c7nc(-c8ccc(NC(=O)NCC)cc8)c(CN(C)Cc8ccccc8)n7c6=O)nn5)nn4)c(=O)n3c2CN(C)Cc2ccccc2)cc1	> 10000 nM	85%	
CCNC(=O)Nc1ccc(-c2nc3n(Cc4c(F)cccc4F)cc(C(=O)NCc4cn(CCOCCN=[N+]=[N-])nn4)c(=O)n3c2CN(C)Cc2ccccc2)cc1	> 10000 nM	68%	
CCNC(=O)Nc1ccc(-c2nc3n(Cc4c(F)cccc4F)cc(C(=O)NCc4cn(CCOCCOCCOCCn5cc(CNC(=O)c6cn(Cc7c(F)cccc7F)c7nc(-c8ccc(NC(=O)NCC)cc8)c(CN(C)Cc8ccccc8)n7c6=O)nn5)nn4)c(=O)n3c2CN(C)Cc2ccccc2)cc1	> 10000 nM	86%	
CCNC(=O)Nc1ccc(-c2nc3n(Cc4c(F)cccc4F)cc(C(=O)OCC)c(=O)n3c2CN(CC(=O)NCc2cn(CCOCCn3cc(CNC(=O)CN(Cc4ccccc4)Cc4c(-c5ccc(NC(=O)NCC)cc5)nc5n(Cc6c(F)cccc6F)cc(C(=O)OCC)c(=O)n45)nn3)nn2)Cc2ccccc2)cc1	1550 nM	71%	

Now those with a lower IC50 [1], led by results:

IC50 [1]	Activity [2]	Ki [3]	Compound
676 nM	98%	1.35 nM	C#CCNC(=O)Nc1ccc(-c2nc3n(Cc4c(F)cccc4F)cc(C(=O)OCC)c(=O)n3c2CN(C)Cc2ccccc2)cc1
355 nM	90%	29.5 nM	CCOC(=O)c1cn(Cc2c(F)cccc2F)c2nc(-c3ccc(NC(=O)NCc4cn(CCOCCOCCOCCn5cc(CNC(=O)Nc6ccc(-c7nc8n(Cc9c(F)cccc9F)cc(C(=O)OCC)c(=O)n8c7CN(C)Cc7ccccc7)cc6)nn5)nn4)cc3)c(CN(C)Cc3ccccc3)n2c1=O
525 nM	66%		CCNC(=O)Nc1ccc(-c2nc3n(Cc4c(F)cccc4F)cc(C(=O)OCC)c(=O)n3c2CN(CC(=O)NCc2cn(CCOCCN=[N+]=[N-])nn2)Cc2ccccc2)cc1
724 nM	76%		CCNC(=O)Nc1ccc(-c2nc3n(Cc4c(F)cccc4F)cc(C(=O)OCC)c(=O)n3c2CN(CC(=O)NCc2cn(CCOCCOCCOCCN=[N+]=[N-])nn2)Cc2ccccc2)cc1
309 nM	89%	195 nM	CCNC(=O)Nc1ccc(-c2nc3n(Cc4c(F)cccc4F)cc(C(=O)OCC)c(=O)n3c2CN(CC(=O)NCc2cn(CCOCCOCCOCCOCCn3cc(CNC(=O)CN(Cc4ccccc4)Cc4c(-c5ccc(NC(=O)NCC)cc5)nc5n(Cc6c(F)cccc6F)cc(C(=O)OCC)c(=O)n45)nn3)nn2)Cc2ccccc2)cc1
676 nM	90%		CCOC(=O)c1cn(Cc2c(F)cccc2F)c2nc(-c3ccc(NC(=O)NCc4cn(CCOCCOCCOCCOCCN=[N+]=[N-])nn4)cc3)c(CN(C)Cc3ccccc3)n2c1=O
832 nM	84%	58.9 nM	CCNC(=O)Nc1ccc(-c2nc3n(Cc4c(F)cccc4F)cc(C(=O)OCC)c(=O)n3c2CN(CC(=O)NCc2cn(CCOCCOCCn3cc(CNC(=O)CN(Cc4ccccc4)Cc4c(-c5ccc(NC(=O)NCC)cc5)nc5n(Cc6c(F)cccc6F)cc(C(=O)OCC)c(=O)n45)nn3)nn2)Cc2ccccc2)cc1
70.8 nM	99%	4.79 nM	CCNC(=O)Nc1ccc(-c2nc3n(Cc4c(F)cccc4F)cc(C(=O)OCC)c(=O)n3c2CN(C)Cc2ccccc2)cc1
832 nM	78%		CCNC(=O)Nc1ccc(-c2nc3n(Cc4c(F)cccc4F)cc(C(=O)OCC)c(=O)n3c2CN(CC(=O)NCc2cn(CCOCCOCCOCCOCCN=[N+]=[N-])nn2)Cc2ccccc2)cc1
724 nM	74%		CCNC(=O)Nc1ccc(-c2nc3n(Cc4c(F)cccc4F)cc(C(=O)OCC)c(=O)n3c2CN(CC(=O)NCc2cn(CCN=[N+]=[N-])nn2)Cc2ccccc2)cc1
468 nM	83%		CCNC(=O)Nc1ccc(-c2nc3n(Cc4c(F)cccc4F)cc(C(=O)OCC)c(=O)n3c2CN(CC(=O)NCc2cn(CCOCCOCCN=[N+]=[N-])nn2)Cc2ccccc2)cc1
955 nM	94%	23.4 nM	CCOC(=O)c1cn(Cc2c(F)cccc2F)c2nc(-c3ccc(NC(=O)NCc4cn(CCOCCOCCn5cc(CNC(=O)Nc6ccc(-c7nc8n(Cc9c(F)cccc9F)cc(C(=O)OCC)c(=O)n8c7CN(C)Cc7ccccc7)cc6)nn5)nn4)cc3)c(CN(C)Cc3ccccc3)n2c1=O
